Published values gathered from unrelated publications.
Each line is one published result; the experiments were not run side by side.
Target: Dual specificity tyrosine-phosphorylation-regulated kinase 1B (DYRK1B, Homo sapiens, UniProt Q9Y463)

SMILES	observed	mode	technique	tested at	quantity	result
CC(C)(C)c1nc(-c2cccc(NS(=O)(=O)c3c(F)cccc3F)c2F)c(-c2ccnc(N)n2)s1	enzyme activity	inhibitor	radiometric	1 µM	remaining activity	98%
Nc1ncc(-c2nc(N3CCOCC3)nc(N3CCOCC3)n2)c(C(F)F)n1	cell-free assay	–	competition with immobilised ligand	10 µM	remaining binding	76%
COCc1c(-c2cc3cc(C)cc(OC)c3s2)c2c(N)ncnn2c1CN1CCNC(=O)C1	cell-free assay	–	competition with immobilised ligand	1 µM	inhibition	71%
Cn1cc(-c2cccc(N3CCc4c(sc5c4CC(C)(C)C5)C3=O)c2CO)cc(Nc2ccncn2)c1=O	enzyme activity	inhibitor	–	1 µM	inhibition	2%
COc1ncccc1-c1cnn2ccc(N3CCN(C(=O)OC(C)C)CC3)nc12	binding	–	competition with immobilised ligand	1 µM	remaining binding	65%
CC(C)(C)c1nc2c(s1)c1nc(N)ncc1c1ccc(NS(=O)(=O)c3c(F)cccc3F)c(F)c12	enzyme activity	inhibitor	radiometric	1 µM	remaining activity	106%
Cc1nn(C)cc1-c1nc2c(N3CCN(Cc4ccc(Cl)cc4)CC3)c(Cl)cnc2[nH]1	binding	–	competition with immobilised ligand	1 µM	remaining binding	75%
COc1cc(Nc2ncc(F)c(Nc3ccc4c(n3)NC(=O)C(C)(C)O4)n2)cc(OC)c1OC	binding	–	competition with immobilised ligand	10 µM	inhibition	78%
O=C1NC(=O)C(c2cn(CCCn3ccnc3)c3ccccc23)=C1Nc1ccccc1	enzyme activity	inhibitor	radiometric	0.5 µM	remaining activity	56.3%
Cn1cncc1[C@@](O)(COc1ccc(C#N)cc1-c1ccc(OC(F)(F)F)cc1)c1ccc(C#N)cc1	cell-free assay	–	competition with immobilised ligand	1 µM	remaining binding	38%
CC#CC(=O)Nc1cc2c(Nc3ccc(F)c(Cl)c3)ncnc2cn1	enzyme activity	inhibitor	radiometric	0.5 µM	remaining activity	103%
Cn1cc(-c2cc(F)cc(N3CCn4c(cc5c4CCCC5)C3=O)c2CO)cc(Nc2ccc(N3CCN(C4COC4)CC3)cn2)c1=O	enzyme activity	inhibitor	–	0.1 µM	inhibition	6%
COc1ccc(COc2ccc(Cc3cnc(N)nc3N)cc2OC)cc1	enzyme activity	inhibitor	radiometric	0.5 µM	remaining activity	104%
N#CC1(c2ccccn2)CCN(Cc2cc(C(=O)O)c(=O)n3ccccc23)CC1	cell-free assay	–	competition with immobilised ligand	1 µM	remaining binding	98%
C=CC(=O)N1CCC[C@@H](n2nc(-c3ccc(Oc4ccccc4)cc3)c3c(N)ncnc32)C1	cell-free assay	–	–	10 µM	remaining signal	125%
